Activity calls are given as the source filed them. Unless noted, the rule behind the calls is not given here.
Columns and labels:
U-937 [1] = experiment: Inhibition of histone H3R17 methylation in human U937 cells at 50 uM after 24 hrs; assay type: functional, cell-based
Method in brief: (§1)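 U937 cells treated at 50 µM for 24 h. Histones extracted with Triton buffer, then 0.2 M HCl overnight at 4 °C. 3–10 µg run on 15% SDS-PAGE and immunoblotted with anti-monomethyl-H3K4, monomethyl-H4R3 or dimethyl-H3R17 (1:500, overnight 4 °C), ECL detection. Loading controls: total H4 (H3K4), Ponceau Red (Arg marks).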

[2] = target: RmtA (Emericella nidulans) (UniProt Q5VLE3); experiment: Inhibition of Aspergillus nidulans RmtA at 91.8 uM
Method in brief: (§2)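 Enzyme was GST-RmtA fusion expressed in E. coli BL21 and glutathione-affinity purified (500 ng), preincubated with compound for 15 min at room temperature. Then 20 µg chicken erythrocyte core histones and 0.55 µCi [3H]AdoMet were added, 30 min at 30 °C. Stopped with 25% TCA, filtered, counted by liquid scintillation.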

U-937 [3] = experiment: Inhibition of histone H4R3 methylation in human U937 cells at 50 uM after 24 hrs; assay type: functional, cell-based; method in brief: as §1
[4] = target: RmtA (Emericella nidulans) (UniProt Q5VLE3); experiment: Inhibition of Aspergillus nidulans RmtA at 70.4 uM; method in brief: as §2
[5] = target: T1, Histone-lysine N-methyltransferase SETD7 (Homo sapiens) (UniProt Q8WTS6); experiment: Inhibition of human recombinant SET7 assessed as histone H3 protein methylation at 100 uM
T1 sequence (whole entry): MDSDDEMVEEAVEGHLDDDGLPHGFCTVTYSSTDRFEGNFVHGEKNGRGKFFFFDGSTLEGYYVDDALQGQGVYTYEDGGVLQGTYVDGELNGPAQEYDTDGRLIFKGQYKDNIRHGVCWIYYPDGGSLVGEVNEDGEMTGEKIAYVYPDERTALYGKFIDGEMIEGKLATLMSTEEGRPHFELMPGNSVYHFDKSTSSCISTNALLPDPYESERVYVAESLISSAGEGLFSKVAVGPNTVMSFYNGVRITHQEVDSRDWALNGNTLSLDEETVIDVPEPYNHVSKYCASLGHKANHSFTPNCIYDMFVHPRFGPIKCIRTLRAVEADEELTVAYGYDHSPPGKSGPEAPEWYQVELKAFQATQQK
Method in brief: (§3)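 Recombinant enzymes (0.2 µg) with substrate (0.5 µg: Npl3p for PRMT1, PABP1 for CARM1, histone H3 for SET7), 0.5 µM [3H]AdoMet and 100 µM compound in PBS pH 7.4 with 3.3% v/v DMSO, 90 min at 30 °C. Products separated by 10% SDS-PAGE, transferred to PVDF, detected by fluorography on film overnight.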

[6] = target: Protein arginine N-methyltransferase 1 (Homo sapiens) (UniProt Q99873); experiment: Inhibition of human recombinant PRMT1 assessed as nuclear ribonucleoprotein Npl3p methylation at 100 uM; method in brief: as §3
[7] = target: T2, Histone-arginine methyltransferase CARM1 (Homo sapiens) (UniProt Q86X55); experiment: Inhibition of human recombinant CARM1 assessed as poly(A) binding protein 1 methylation at 100 uM; method in brief: as §3
T2 sequence (whole entry): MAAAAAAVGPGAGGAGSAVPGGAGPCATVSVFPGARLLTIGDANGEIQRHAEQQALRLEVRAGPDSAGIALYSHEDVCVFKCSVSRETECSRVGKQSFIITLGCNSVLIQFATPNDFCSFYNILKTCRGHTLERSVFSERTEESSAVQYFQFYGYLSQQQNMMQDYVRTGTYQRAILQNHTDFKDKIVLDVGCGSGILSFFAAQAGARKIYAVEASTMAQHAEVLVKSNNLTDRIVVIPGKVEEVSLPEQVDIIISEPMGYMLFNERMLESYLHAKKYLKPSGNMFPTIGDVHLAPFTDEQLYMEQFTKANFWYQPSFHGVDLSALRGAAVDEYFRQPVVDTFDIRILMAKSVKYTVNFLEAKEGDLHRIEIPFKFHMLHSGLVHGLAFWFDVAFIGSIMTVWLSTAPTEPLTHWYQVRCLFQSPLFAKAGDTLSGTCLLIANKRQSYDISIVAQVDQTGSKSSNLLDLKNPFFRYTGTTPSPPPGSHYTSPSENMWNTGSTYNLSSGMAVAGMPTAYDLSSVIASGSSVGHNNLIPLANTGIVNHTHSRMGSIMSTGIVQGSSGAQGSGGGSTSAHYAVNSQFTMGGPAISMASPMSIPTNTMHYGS

[8] = target: RmtA (Emericella nidulans) (UniProt Q5VLE3); experiment: Inhibition of Aspergillus nidulans RmtA at 89.4 uM
U-937 [9] = experiment: Inhibition of histone H3K4 methylation in human U937 cells at 50 uM after 24 hrs; assay type: functional, cell-based; method in brief: as §1
U-937 [10] = experiment: Inhibition of human p300/CBP in U937 cells at 50 uM assessed as histone H3 acetylation; assay type: cell-based
Method in brief: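 Source was U937 nuclear extract (10 µg per assay) as p300/CBP HAT, with histone H3 substrate and compound at 50 µM or DMSO control for 90 min. Acetyl-H3 detected by indirect ELISA, quantified against acetylated H3 peptide standard curves, […].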

U-937 [11] = experiment: Cell cycle arrest in human U937 cells assessed as accumulation at G2 phase at 25 uM after 30 hrs; assay type: functional, cell-based
Method in brief: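 U937 cells in RPMI with 10% fetal calf serum, HEPES and glutamine, kept at 200000 cells/mL; treated at 25 µM for 30 h, then the distribution across cell cycle phases was analysed.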

[12] = target: T3, NAD-dependent protein deacetylase sirtuin-2 (Homo sapiens) (UniProt Q8IXJ6); experiment: Inhibition of human SIRT2 at 25 uM
T3 sequence (whole entry): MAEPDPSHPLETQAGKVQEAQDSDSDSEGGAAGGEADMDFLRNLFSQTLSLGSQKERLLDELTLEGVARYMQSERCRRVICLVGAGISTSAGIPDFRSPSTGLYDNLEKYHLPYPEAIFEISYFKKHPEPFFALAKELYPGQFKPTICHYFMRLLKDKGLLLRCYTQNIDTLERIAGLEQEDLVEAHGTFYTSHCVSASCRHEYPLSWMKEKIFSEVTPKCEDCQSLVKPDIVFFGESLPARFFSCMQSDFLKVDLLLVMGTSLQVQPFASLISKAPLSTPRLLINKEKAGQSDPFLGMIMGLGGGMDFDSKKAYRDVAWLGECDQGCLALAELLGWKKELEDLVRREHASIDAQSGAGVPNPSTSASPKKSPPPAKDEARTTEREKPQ
Method in brief: (§4)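 Fluorescent two-stage assay. SIRT1 (1 U/well) or SIRT2 (5 U/well) with Fluor de Lys-SIRT1/2 substrate, NAD+ and compound at 25 µM, 37 °C for 2 h. Developer II containing nicotinamide then stopped the reaction and generated signal, read at ex 360/em 460 nm.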

[13] = target: Protein arginine N-methyltransferase 1 (Homo sapiens) (UniProt Q99873); experiment: Inhibition of human recombinant PRMT1 assessed as histone H4 methylation at 50 uM
U-937 [14] = experiment: Induction of apoptosis in human U937 cells at 25 uM after 30 hrs; assay type: functional
Method in brief: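 Apoptosis read as caspase 3 activation by FACS, in U937 cells (RPMI, 10% fetal calf serum, 200000 cells/mL) exposed to 25 µM for 30 h.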

[15] = target: T4, NAD-dependent protein deacetylase sirtuin-1 (Homo sapiens) (UniProt Q96EB6); experiment: Inhibition of human SIRT1 at 25 uM; method in brief: as §4
T4 sequence (whole entry): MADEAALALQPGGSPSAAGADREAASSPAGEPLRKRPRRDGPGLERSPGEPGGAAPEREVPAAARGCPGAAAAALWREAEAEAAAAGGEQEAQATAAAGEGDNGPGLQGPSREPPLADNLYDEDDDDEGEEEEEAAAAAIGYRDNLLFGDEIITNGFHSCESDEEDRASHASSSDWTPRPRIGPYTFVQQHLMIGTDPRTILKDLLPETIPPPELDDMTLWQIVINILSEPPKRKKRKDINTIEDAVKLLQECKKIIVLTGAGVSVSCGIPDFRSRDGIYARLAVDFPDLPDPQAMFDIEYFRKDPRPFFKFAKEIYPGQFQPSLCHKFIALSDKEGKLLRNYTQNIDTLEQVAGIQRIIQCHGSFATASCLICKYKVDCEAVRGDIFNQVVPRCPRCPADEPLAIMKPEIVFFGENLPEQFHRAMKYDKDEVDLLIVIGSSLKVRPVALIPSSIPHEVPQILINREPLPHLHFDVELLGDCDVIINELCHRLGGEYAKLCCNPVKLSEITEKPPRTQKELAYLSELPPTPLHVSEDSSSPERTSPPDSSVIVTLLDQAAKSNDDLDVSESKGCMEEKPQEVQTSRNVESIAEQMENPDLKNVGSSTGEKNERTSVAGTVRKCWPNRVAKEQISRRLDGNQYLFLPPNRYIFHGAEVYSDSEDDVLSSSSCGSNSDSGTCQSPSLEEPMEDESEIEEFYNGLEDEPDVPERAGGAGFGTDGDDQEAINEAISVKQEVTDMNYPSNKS

RmtA = RmtA (Emericella nidulans, UniProt Q5VLE3); experiment: Inhibition of Aspergillus nidulans RmtA; method in brief: as §2
U-937 [16] = experiment: Induction of granulocytic differentiation in human U937 cells assessed as CD11c expression at 5 uM after 30 hrs; assay type: functional
Method in brief: (§5)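 U937 cells treated for 30 h, then stained with PE-conjugated CD11c (PE mouse IgG1 as control) for 30 min at 4 °C in the dark and resuspended in PBS with PI (0.25 µg/mL). Read-out is percent CD11c-positive/PI-negative cells, with dead PI-positive cells excluded. Coloured compounds limited the top dose to 5 µM or lower.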

U-937 [17] = experiment: Induction of granulocytic differentiation in human U937 cells assessed as CD11c expression at 0.5 uM after 30 hrs; assay type: functional; method in brief: as §5

Sequence of RmtA (Emericella nidulans) (Q5VLE3 as listed by the source): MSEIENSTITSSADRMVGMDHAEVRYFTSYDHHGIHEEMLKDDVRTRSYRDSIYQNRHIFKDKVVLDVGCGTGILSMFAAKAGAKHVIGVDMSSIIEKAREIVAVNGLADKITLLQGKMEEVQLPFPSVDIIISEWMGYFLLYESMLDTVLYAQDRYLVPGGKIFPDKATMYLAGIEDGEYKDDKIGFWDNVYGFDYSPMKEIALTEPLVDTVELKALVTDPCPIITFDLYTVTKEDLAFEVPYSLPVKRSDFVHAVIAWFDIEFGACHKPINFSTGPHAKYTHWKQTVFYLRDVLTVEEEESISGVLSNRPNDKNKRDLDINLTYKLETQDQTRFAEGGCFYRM
Sequence of Protein arginine N-methyltransferase 1 (Homo sapiens) (Q99873 whole entry, looked up): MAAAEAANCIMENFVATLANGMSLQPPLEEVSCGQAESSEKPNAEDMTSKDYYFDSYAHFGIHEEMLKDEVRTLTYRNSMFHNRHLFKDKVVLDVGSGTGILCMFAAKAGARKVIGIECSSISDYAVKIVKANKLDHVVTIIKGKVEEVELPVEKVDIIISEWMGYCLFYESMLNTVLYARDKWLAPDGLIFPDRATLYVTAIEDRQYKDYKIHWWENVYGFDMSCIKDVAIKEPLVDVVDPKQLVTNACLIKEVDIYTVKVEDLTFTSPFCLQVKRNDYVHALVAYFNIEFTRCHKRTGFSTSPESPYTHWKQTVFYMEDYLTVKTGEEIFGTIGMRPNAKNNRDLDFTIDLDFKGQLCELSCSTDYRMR
Sequence of RmtA (Q5VLE3 whole entry): as the sequence (Q5VLE3 as listed by the source) above

SMILES | inhibition [2] [%] | inhibition [4] [%] | Activity [5] | Activity [6] | Activity [7] | inhibition [8] [%] | inhibition [12] [%] | inhibition [13] [%] | inhibition [15] [%] | IC50 (RmtA) [µM] | Activity (U-937 [1]) | Activity (U-937 [3]) | Activity (U-937 [9]) | inhibition (U-937 [10]) [%] | Activity (U-937 [11]) | Activity (U-937 [14]) [%] | Activity (U-937 [16]) [%] | Activity (U-937 [17]) [%]
O=C(Nc1cc(Br)c(O)c(Br)c1)c1ccc(C(=O)Nc2cc(Br)c(O)c(Br)c2)cc1 |  | 0 |  |  |  |  |  |  |  |  | Active | Active |  |  |  |  |  | 
O=C(/C=C/c1cc(Br)c(O)c(Br)c1)/C=C/c1cc(Br)c(O)c(Br)c1 |  |  | Active |  | Active |  | 100 | 76 | 61 | 69 | Active | Active | Active | 100 | Active | 1.1 | 95.2 | 77
CN1C/C(=C\c2cc(Br)c(O)c(Br)c2)C(=O)/C(=C/c2cc(Br)c(O)c(Br)c2)C1 |  |  | Active | Active | Active |  | 64 | 73 | 63 | 39 | Active | Active | Active | 87 | Active | 1 | 53.2 | 

Now from value to molecule, other results behind:

inhibition [2] [%] | inhibition [4] [%] | Activity [5] | Activity [6] | Activity [7] | inhibition [8] [%] | inhibition [12] [%] | inhibition [13] [%] | inhibition [15] [%] | IC50 (RmtA) [µM] | SMILES | Activity (U-937 [1]) | Activity (U-937 [3]) | Activity (U-937 [9]) | inhibition (U-937 [10]) [%] | Activity (U-937 [11]) | Activity (U-937 [14]) [%] | Activity (U-937 [16]) [%] | Activity (U-937 [17]) [%]
0 |  |  |  |  |  |  |  |  |  | CC(C)(C(=O)/C=C/c1ccc(O)c(Br)c1)C(=O)/C=C/c1ccc(O)c(Br)c1 | Active | Active |  |  |  |  |  | 
 |  | inactive | inactive | Active | 0 |  |  |  |  | O=C1/C(=C/c2ccc(O)c(Br)c2)CCCC/C1=C\c1ccc(O)c(Br)c1 | Active | Active | Active |  |  |  |  | 

Source: ChEMBL document CHEMBL1144710, “epigenetic multiple ligands: mixed histone/protein methyltransferase, acetyltransferase, and class III deacetylase (sirtuin) inhibitors” (J Med Chem, 2008)
